Experimental findings from ChEMBL document CHEMBL4814011, “Discovery of a novel class of inhaled dual pharmacology muscarinic antagonist and β2 agonist (MABA) for the treatment of chronic obstructive pulmonary disease (COPD)” (Bioorg Med Chem Lett, 2021) are described below.

What is called Ki is the equilibrium dissociation constant of an inhibitor or competing ligand from its target. Broadly, the pIC50 is −log10 of the IC50, conventionally taken in molar units. The term inhibition in vivo denotes the change of the read-out against control, counted positive when it falls.

The structures appear in SMILES notation. Activity calls are given as the source filed them. The rule behind the calls is not given here. Bounds are passed on as bounds.

The target in series [1] is Muscarinic acetylcholine receptor M3 (Homo sapiens, UniProt P20309). The series can be described thus: Displacement of [3H]-N-methylscopolamine from human muscarinic M3 receptor.
Chain of Muscarinic acetylcholine receptor M3 (P20309 whole entry): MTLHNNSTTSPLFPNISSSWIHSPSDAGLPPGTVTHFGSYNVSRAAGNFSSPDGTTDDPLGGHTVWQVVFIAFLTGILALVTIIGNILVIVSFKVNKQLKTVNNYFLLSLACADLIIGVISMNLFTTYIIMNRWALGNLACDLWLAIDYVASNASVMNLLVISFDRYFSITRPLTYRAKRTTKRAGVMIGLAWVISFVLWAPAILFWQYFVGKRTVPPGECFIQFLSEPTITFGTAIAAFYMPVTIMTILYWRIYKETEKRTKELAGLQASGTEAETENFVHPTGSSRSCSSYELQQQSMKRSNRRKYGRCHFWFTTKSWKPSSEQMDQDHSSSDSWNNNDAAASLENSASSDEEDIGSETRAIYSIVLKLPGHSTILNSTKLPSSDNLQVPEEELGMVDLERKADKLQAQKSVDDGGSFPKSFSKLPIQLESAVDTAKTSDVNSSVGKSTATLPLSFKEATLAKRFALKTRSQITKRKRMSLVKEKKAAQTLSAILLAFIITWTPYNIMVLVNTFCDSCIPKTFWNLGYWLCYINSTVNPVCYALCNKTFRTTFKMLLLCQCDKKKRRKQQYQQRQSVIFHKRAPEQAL
Series [2] concerns the target Beta-2 adrenergic receptor (Homo sapiens, UniProt P07550). The series can be described thus: Displacement of 125I-cyanopindolol from human adrenergic beta2 receptor. In a few lines: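 Radioligand binding on cloned human β2 adrenoceptor, with displacement of 125I-cyanopindolol.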
Series [3] can be described thus: (§1) Antagonist activity at muscarinic M3 receptor in guinea pig trachea assessed as inhibition of carbachol-induced contraction. The series is classed as tissue-based, Cavia porcellus. The method in brief:
(§2)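 Isolated guinea pig tracheal tissue was contracted with the muscarinic agonist carbachol, and inhibition of contraction was scored. A parallel histamine (H1) challenge, opposed only by the β2 component, was used to estimate the β2 share.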

For series [4], the species on record is Cavia porcellus. The series can be described thus: Activity at muscarinic M3 and adrenergic beta2 in guinea pig trachea assessed as time taken for compound action by MABA assay. Type of series: tissue-based.
In series [5] the target is beta-2 adrenergic receptor (guinea pig). The series can be described thus: Agonist activity at beta-2 adrenergic receptor in guinea pig trachea assessed as inhibition of histamine-induced contraction.
Series [6] in a line: Protein binding in human plasma. The series is classed as ADME, cell-free. Conditions: for fraction unbound: read-out: PPB (converted).
Series [7] is described as follows: Protein binding in rat plasma. Conditions: for fraction unbound: read-out: PPB (converted). The series is classed as ADME, cell-free.
Series [8] is described as follows: In vivo agonist activity at adrenergic beta2 receptor in guinea pig assessed as reduction in acetylcholine/histamine-induced bronchoconstriction at 1 mg/kg, IT(Intratracheal) measured after 1 hr by Konzett-Roessler methodology relative to control. The series is classed as functional. Conditions: Cavia porcellus, inhaled or nasal.
The nature of series [9]: In vivo agonist activity at adrenergic beta2 receptor in guinea pig assessed as reduction in acetylcholine/histamine-induced bronchoconstriction at 3 mg/kg, IT(Intratracheal) measured after 1 hr by Konzett-Roessler methodology relative to control. The series is classed as functional. Conditions: Cavia porcellus, inhaled or nasal.
Series [10] can be described thus: In vivo agonist activity at adrenergic beta2 receptor in guinea pig assessed as reduction in acetylcholine/histamine-induced bronchoconstriction at 3 mg/kg, IT(Intratracheal) measured after 24 hrs by Konzett-Roessler methodology relative to control. Conditions: Cavia porcellus, inhaled or nasal. Type of series: functional.
Series [11] is described as follows: In vivo agonist activity at adrenergic beta2 receptor in guinea pig assessed as reduction in acetylcholine/histamine-induced bronchoconstriction at 1 mg/kg, IT(Intratracheal) measured after 24 hrs by Konzett-Roessler methodology relative to control. Type of series: functional. Conditions: Cavia porcellus, inhaled or nasal.
A short description of series [12]: Protein binding in guinea pig plasma. The series is classed as ADME, cell-free, Cavia porcellus.
The species named for series [13] is Cavia porcellus. Described as §1. The series is classed as tissue-based. In a few lines:
as §2

Chain of Beta-2 adrenergic receptor (P07550 whole entry): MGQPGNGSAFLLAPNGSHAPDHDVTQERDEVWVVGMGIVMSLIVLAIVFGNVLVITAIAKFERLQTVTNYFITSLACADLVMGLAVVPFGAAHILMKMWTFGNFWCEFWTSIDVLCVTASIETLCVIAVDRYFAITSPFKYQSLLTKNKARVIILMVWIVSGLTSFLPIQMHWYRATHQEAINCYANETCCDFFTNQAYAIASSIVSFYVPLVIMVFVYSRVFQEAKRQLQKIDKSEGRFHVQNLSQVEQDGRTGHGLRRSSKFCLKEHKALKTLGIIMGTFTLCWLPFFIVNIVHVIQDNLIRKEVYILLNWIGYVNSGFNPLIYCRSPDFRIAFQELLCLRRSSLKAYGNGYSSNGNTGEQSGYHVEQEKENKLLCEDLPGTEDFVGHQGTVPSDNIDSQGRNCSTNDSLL

On to `O=C(NC(c1ccccc1)c1cccc(OCCCCCCCCCNC[C@H](O)c2ccc(O)c3[nH]c(=O)ccc23)c1)O[C@H]1CN2CCC1CC2` (stereo partly specified), for which the Ki is 0.251 nM in [1] and 0.2 nM in series [2]. For the same molecule, the negative-log IC50 (pIC50) in series [3] was 7.5; in series [5], 7.3. For the same molecule, the TIME in the series listed under Cavia porcellus [4] was > 4.5 h.
For `O=C(N[C@@H](c1ccccc1)c1ccc(-c2cccc(OCc3ccc(C(=O)NCCCNC[C@H](O)c4ccc(O)c5[nH]c(=O)ccc45)cc3)c2)cc1)O[C@H]1CN2CCC1CC2`, the results for the Ki in series [1] and in [2] were 0.1 nM and 0.0126 nM, respectively. The values for the pIC50 in [3] and in [5] were 9.7 and 9.8, respectively. Further, the TIME in the series filed under Cavia porcellus [4] was > 4.5 h. The fraction unbound in series [6] and in [7] was 0.05 in each case.
With `O=C(NC(c1ccccc1)c1ccc(OCCCCCCCCCNC[C@H](O)c2ccc(O)c3[nH]c(=O)ccc23)cc1)O[C@H]1CN2CCC1CC2` (stereo partly specified), the Ki in [1] is 10 nM; in [2], 0.251 nM. Besides, the pIC50 in [3] is listed as 8.3; in [5] it was 7.3. Further, the TIME in the series listed under Cavia porcellus [4] is > 4.5 h.
For the molecule `O=C(N[C@@H](c1ccccc1)c1ccc(-c2cccc(OCc3ccc(C(=O)N(CCCNC[C@H](O)c4ccc(O)c5[nH]c(=O)ccc45)Cc4ccccc4)cc3)c2)cc1)O[C@H]1CN2CCC1CC2`, the figures for the Ki in [1] and in series [2] were 0.126 nM and 0.1 nM, respectively. Also, the figures for the pIC50 in [3] and in series [5] were 8.7 and 9, respectively. Besides, in the series filed under Cavia porcellus [4], the TIME is > 3 h. Further, the fraction unbound was < 0.01 in series [6] and 0.03 in series [7]. In series [8], the inhibition in vivo at 1 mg/kg was found to be 27%. For the same molecule, the inhibition in vivo at 3 mg/kg in series [9] came to 63%; in series [10] it was 20%.
Consider `O=C(NC(c1ccccc1)c1cccc(OCCCCCCNC[C@H](O)c2ccc(O)c3[nH]c(=O)ccc23)c1)O[C@H]1CN2CCC1CC2` (stereo partly specified), for which the figures for the Ki in series [1] and in series [2] were 0.316 nM and 0.0158 nM, respectively. The values for the pIC50 in [3] and in series [5] were 9.9 and 9.8, respectively. Besides, the TIME in the series filed under Cavia porcellus [4] (filed as modulator) was < 2.25 h.
`O=C(N[C@@H](c1ccccc1)c1cccc(OCc2ccc(CCNC[C@H](O)c3ccc(O)c4[nH]c(=O)ccc34)cc2)c1)O[C@H]1CN2CCC1CC2`: the pIC50 in series [3] is listed as 9.3; in series [5], 9.1. For the same molecule, in the series listed under Cavia porcellus [4], the TIME was > 4.5 h. Further, the PPB in series [6] was determined as 98%; in series [7] it was 98%; in series [12] it was 99%. The inhibition in vivo at 1 mg/kg in [8] came out at 20%; in [11], 42%. Further, the figures for the inhibition in vivo at 3 mg/kg in series [9] and in [10] were 67% and 35%, respectively.
In the case of `O=C(N[C@@H](c1ccccc1)c1cccc(OCCCCCCNC[C@H](O)c2ccc(O)c3[nH]c(=O)ccc23)c1)O[C@H]1CN2CCC1CC2`, the values for the Ki in series [1] and in series [2] were 0.126 nM and 0.501 nM, respectively. Besides, the pIC50 entry in the series listed under Cavia porcellus [13] was “inactive”.
For `O=C(NC(c1ccccc1)c1cccc(OCCCCCCCNC[C@H](O)c2ccc(O)c3[nH]c(=O)ccc23)c1)O[C@H]1CN2CCC1CC2` (stereo partly specified), the Ki in series [1] was 0.398 nM; in [2] it was 0.1 nM. Also, the pIC50 in series [3] is 9.3; in series [5], 8.1. For the same molecule, the TIME in the series filed under Cavia porcellus [4] (filed as modulator) was < 1.5 h.
On to `CCN(CCCNC[C@H](O)c1ccc(O)c2[nH]c(=O)ccc12)C(=O)c1ccc(COc2cccc(-c3ccc([C@@H](NC(=O)O[C@H]4CN5CCC4CC5)c4ccccc4)cc3)c2)cc1`, for which the Ki was 0.251 nM in [1] and 0.0501 nM in series [2]. The pIC50 in series [3] and in series [5] was 9.5 each time. In addition, the TIME in the series filed under Cavia porcellus [4] is > 3.75 h. For the same molecule, the fraction unbound in [6] is 0.04; in series [7], 0.06.
For the molecule `O=C(NC(c1ccccc1)c1cccc(OCCCCCCCCNC[C@H](O)c2ccc(O)c3[nH]c(=O)ccc23)c1)O[C@H]1CN2CCC1CC2` (stereo partly specified), the Ki is 0.158 nM in series [1] and 0.2 nM in series [2]. For the same molecule, the pIC50 is 8.7 in series [3] and 7.8 in [5]. Further, the TIME in the series filed under Cavia porcellus [4] (filed as modulator) is < 1.5 h.
Take `O=C(N[C@H](c1ccccc1)c1cccc(OCCCCCCNC[C@H](O)c2ccc(O)c3[nH]c(=O)ccc23)c1)O[C@H]1CN2CCC1CC2`: the Ki was 3.98 nM in series [1] and 0.0398 nM in [2]. In addition, the pIC50 result in the series listed under Cavia porcellus [13] was “inactive”.
For the molecule `O=C(NC(c1ccccc1)c1cccc(OCCCCCNC[C@H](O)c2ccc(O)c3[nH]c(=O)ccc23)c1)O[C@H]1CN2CCC1CC2` (stereo partly specified), the Ki is 0.398 nM in series [1] and 0.0251 nM in series [2]. Besides, the pIC50 in series [3] is 8.5; in [5] it was 9. For the same molecule, the TIME in the series filed under Cavia porcellus [4] (filed as modulator) was < 0.75 h.
Regarding `O=C(NC(c1ccccc1)c1ccccc1)O[C@H]1CN2CCC1CC2`, the affinity in series [1], expressed as Ki, was 1.26 nM.
